In the library only some 3.1% were active in any assay of this set; here they are far more common.
E-selectin induc: E-selectin induction in HUVECs, primary screen, imaging, HUVEC, immunofluorescence imaging, single point; P16581; 260,000 compounds, 0.37% hits; activation, % at 7.58 µM; normalized: neutral wells 0, TNF-alpha wells 100; AID 686992, 2013;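 active = mean E-selectin-positive cell signal at least 10% of the positive control, reached in at least 60% of replicates, without over 20% cell loss; inconclusive = no rule given, readout overlaps actives, possibly toxicity-flagged; inactive = the rest, including those meeting only one limit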
Target sequence (P16581 whole entry, looked up): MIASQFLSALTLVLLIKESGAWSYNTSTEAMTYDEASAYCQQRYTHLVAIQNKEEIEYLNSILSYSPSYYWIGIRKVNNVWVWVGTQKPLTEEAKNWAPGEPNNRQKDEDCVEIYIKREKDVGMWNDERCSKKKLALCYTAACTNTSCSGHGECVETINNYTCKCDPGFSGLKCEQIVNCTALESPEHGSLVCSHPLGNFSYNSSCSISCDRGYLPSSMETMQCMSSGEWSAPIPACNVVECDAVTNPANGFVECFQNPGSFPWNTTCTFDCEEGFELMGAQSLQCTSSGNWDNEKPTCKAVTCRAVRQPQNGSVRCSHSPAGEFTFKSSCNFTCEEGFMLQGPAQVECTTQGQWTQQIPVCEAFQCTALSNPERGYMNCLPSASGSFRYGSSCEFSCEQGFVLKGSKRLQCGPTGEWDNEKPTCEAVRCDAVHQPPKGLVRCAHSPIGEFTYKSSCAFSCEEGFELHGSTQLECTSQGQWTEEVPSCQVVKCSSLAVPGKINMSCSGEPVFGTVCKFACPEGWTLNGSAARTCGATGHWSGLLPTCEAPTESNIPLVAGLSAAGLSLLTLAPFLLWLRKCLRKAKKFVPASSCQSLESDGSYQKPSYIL
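Assay system: HUVEC, human umbilical vein endothelial cells / Amount: 3,000 HUVEC/well / Controls: TNF-alpha positive control, DMSO neutral control / Compound dosing: single concentration / Medium: EGM-2 over gelatin coat / Evaluation: percent E-selectin-positive cells / Signal: immunofluorescence imaging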
rRNA inh HTS: reduced GFP signal of wild-type E. coli, primary screen, bacterial rRNA inhibitor project, GFP/RFP fluorescence, OD600, single point | GFP signal change (wild-type ribosome), % (no concentration beside the values) | E. coli WT GFP vs humanized-ribosome RFP mutants, 24 h; active compounds read low; DMSO median 0, no signal -100 | AID 720706, 2013 | 350,000 compounds, 1.6% hits;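 active = significant combined selectivity score with lowered wild-type GFP, culture density cut under 30%, mutant RFP and density less affected; inactive = any of these conditions unmet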
DENV2 CPE rescue: inhibitors of DENV2 cytopathic effect, primary screen, cell-based, plate reader, single concentration; CPE inhibition, % at 9.99 µM; DENV2-infected cells, cytopathic effect rescue; 350,000 compounds, 1.7% hits; in the data active = CPE inhibition above about 20%, passing the limit was not always enough; inconclusive = no clear call, values can overlap the other calls; tested in BHK-21 cells
miR122 inh: miR-122 Renilla sensor signal increase in Huh7, primary screen, miR-122 inhibitor project, cell-based, single point, plate reader; Huh7 miR-122 Renilla luciferase sensor, 48 h; neutral wells = 0, positive control = 100; activation (reporter increase), % at 12.5 µM; 340,000 compounds, 0.3% hits;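 active = mean replicate activation score at least 90 and every replicate individually at or above 90; inconclusive = only one of the two criteria met; inactive = neither criterion met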;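 note: higher luciferase means less miR-122 activity so hits act as miR-122 inhibitors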
Cneo AK release: Cryptococcus neoformans cell lysis inducers, primary screen, AK release luminescence, single concentration. C. neoformans lysis, adenylate kinase release luminescence, 4 h; normalised: neutral wells 0, clomiphene wells 100. AID 651654, 2012. 360,000 compounds, 0.2% hits. lysis activity, % at 15 µM;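 active = mean lysis activity across replicates of at least 80%, whatever share of replicates individually reach that level; inactive = mean lysis activity below 80%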
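Assay system: log-phase C. neoformans yeast / Quantity: yeast cell density of 5 × 10^6 cells/mL / Medium: fresh YPD growth medium / Compound: single dose / Timing: static 4 h at 37 °C with compound, 1 h detection / Measured by: adenylate kinase release luminescence / Read-out: lysis from increased AK signal / Benchmarks: Clomiphene as positive lysis control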
Hits are given with their value; n = inactive; u = inconclusive; x = not tested or not shown; ! = not active in a repeat.

SMILES	E-selectin induc	rRNA inh HTS	DENV2 CPE rescue	miR122 inh	Cneo AK release
CC(=O)N(C)C[C@@H]1Oc2c(NC(=O)NC(C)C)cccc2C(=O)N(C)C[C@H]1C	x	n	x	x	x
O=C(C[C@@H]1CC[C@H]2[C@@H](COC[C@@H](O)CN2C(=O)Nc2ccc3c(c2)OCO3)O1)N1CCN(c2ccccc2)CC1	n	n	n	n	n
CCCC#Cc1ccc(CC[C@H]2O[C@H]3CC[C@@H](CO)O[C@H]3C[C@H]2n2cc(C(C)(C)O)nn2)cc1	x	x	n	x	x
COc1ccc(NC(=O)Nc2ccc3c(c2)C(=O)N([C@H](C)CO)C[C@@H](C)[C@H](CN(C)C(=O)C2CCCCC2)OCCCC[C@H](C)O3)cc1	n	n	21	n	n
CCCN1[C@@H]2c3ccc(-c4ccc(F)cc4)c(=O)n3C[C@H]1[C@H](CO)[C@H]2C(=O)NCC	n	n	n	x	x
COc1cc(SC)ccc1C(=O)N1CCN(c2ccccc2F)CC1	n	-24	n	x	x
Cc1ccc(SCc2[nH]nc3c2C(c2ccc(C)o2)C(C#N)=C(N)O3)cc1 (centres undefined)	x	-37	n	n	n
S=C(Nc1ccc(Cl)cc1Cl)Nc1ccccc1Oc1ccccc1	x	x	x	n	359.7
CCOc1ccc(C(=O)OCC(=O)Nc2ccc3c(c2)OCCO3)cc1OC	n	n	n	x	n
O=C(COC(=O)c1ccccc1-n1cnnn1)c1ccc(Br)cc1	n	n	n	n	n
CC(=O)N(C)C[C@@H]1Oc2cc(Br)ccc2S(=O)(=O)N([C@@H](C)CO)C[C@@H]1C	n	n	n	n	n
Cc1ccc(S(=O)(=O)Nc2ccc3c(c2)C(=O)N([C@@H](C)CO)C[C@@H](C)[C@@H](CN(C)Cc2ccc(C(F)(F)F)cc2)OCCCC[C@H](C)O3)cc1	x	n	n	n	n
Nc1ccccc1-c1nc2ccccc2[nH]c1=O	n	n	n	n	n
COc1ccc(-c2oc3ccc(-c4cc(OC)c(OC)c(OC)c4)cc3c2-c2ccc(OC)cc2)cc1	x	n	n	x	x
CCN1CCN(C(=O)C2CC(=O)N(c3ccc(Cl)cc3)C2)CC1 (centres undefined)	n	n	61	x	n
C[C@@H]1CN([C@@H](C)CO)C(=O)c2cccc(N(C)C)c2O[C@H]1CN(C)C(=O)Nc1ccc(C(F)(F)F)cc1	x	n	n	n	99
COc1ccc2c3c(n(C)c2c1)[C@@H](CO)N(CC1CCOCC1)CC31CN(C(=O)c2cccc(F)c2)C1	x	n	x	x	x
CS(=O)(=O)N1CCc2cc(-c3csc(NC(=O)C(c4ccccc4)c4ccccc4)n3)ccc21	x	x	x	n	n
CC(=O)Nc1ccc(C=NNc2ccc([N+](=O)[O-])cc2S(=O)(=O)Nc2ccccc2C(=O)O)cc1	x	n	n	x	n
Cc1cccc(S(=O)(=O)N2CC[C@@H]3[C@@H](CO)N(C)c4ccc(Br)cc4[C@@H]32)c1	n	n	n	n	n
CCc1cnc(N2[C@H](CO)[C@@H](c3ccc(C#CCC4CCCC4)cc3)[C@@H]2C#N)s1	n	n	x	x	x
CCc1nnc(NS(=O)(=O)c2ccc(NC(=S)NC(=O)/C=C/c3ccccc3)cc2)s1	x	-37	n	x	x
CCC(=O)N1CC(=O)N2[C@H](CO)[C@H](c3ccc(C#Cc4cccc(F)c4)cc3)[C@H]2C1	n	n	n	x	x
Nc1c(C(=O)c2ccc(Cl)cc2)sc2nsc(SCCN3CCOCC3)c12	x	x	n	n	n
CCCCCn1c(=O)[nH]c2cc(C(=O)NC3CCN(Cc4ccccc4)CC3)ccc2c1=O	n	n	n	n	n
SMILES	E-selectin induc	rRNA inh HTS	DENV2 CPE rescue	miR122 inh	Cneo AK release
COCC(=O)N1CC(=O)N2[C@H](C1)[C@@H](c1ccc(-c3cccnc3)cc1)[C@@H]2CO	x	n	x	x	x
C[C@H]1CN([C@@H](C)CO)C(=O)c2cccc(NC(=O)C3CCCCC3)c2O[C@@H]1CN(C)C(=O)Nc1ccc2c(c1)OCO2	n	n	58	n	n
CO[C@@H]1CN(C)C(=O)c2ccc(NS(=O)(=O)CC(F)(F)F)cc2OC[C@@H](C)N(C(=O)c2ccc3c(c2)OCO3)C[C@H]1C	n	n	n	x	n
C[C@@H]1CN([C@H](C)CO)C(=O)c2cc(NC(=O)c3ccncc3)ccc2O[C@H]1CN(C)Cc1ccncc1	n	n	n	n	n
O=C(C[C@@H]1CC[C@H]2[C@@H](COC[C@H](O)CN2C(=O)c2ccc(F)cc2)O1)Nc1ccc(-c2ccccc2)cc1	38	n	n	n	n
c1ccc(OCCn2c(-c3ccco3)nc3ccccc32)cc1	x	-46	n	n	n
Cc1ccc(-n2ncc3c(=O)[nH]c(SCC(=O)N4CCC(C)CC4)nc32)cc1C	n	n	n	n	n
NS(=O)(=O)c1ccc(NC(=O)CCC(=O)N2CCOCC2)cc1	34	n	n	x	n
O=C(Cc1ccccc1)N1C[C@@H]2[C@H](c3ccccc31)[C@H](CO)N2C(=O)C1CCCCC1	n	n	n	n	n
CCOC(=O)c1c(SCCN2CCCCC2)n(-c2ccccc2)c(=S)n(-c2ccccc2)c1=O	x	n	23	x	x
C/C=C/c1ccc([C@@H]2[C@@H](CO)N3C(=O)CN(Cc4ccccc4)C[C@@H]23)cc1	n	n	n	x	x
Cc1ccc(S(=O)(=O)Nc2ccc3c(c2)C(=O)N([C@@H](C)CO)C[C@H](C)[C@H](CN(C)C)O3)cc1	n	n	u	n	n
CCC(=O)N1CCCCN2[C@H](C1)[C@H](c1ccc(C#Cc3cccnc3)cc1)[C@@H]2CO	n	n	28	n	n
CC(NC(=O)COC(=O)C1CCN(c2ccc(C(F)(F)F)cn2)CC1)c1ccc(Br)cc1 (centres undefined)	x	-24	n	n	n
COc1ccc(S(=O)(=O)Nc2cccc3c2O[C@H](CN(C)C(=O)Nc2cccc4ccccc24)[C@@H](C)CN([C@H](C)CO)C3=O)cc1	28	n	x	n	x
COc1ccc2cc3c(N)nn(C(=O)Cc4c[nH]c5ccccc45)c3nc2c1	x	-33	n	x	x
O=C(C[C@@H]1CC[C@H]2[C@@H](COC[C@@H](O)CN2Cc2cccc(-c3ccncc3)c2)O1)N1CCCCC1	n	n	28.8	n	n
C[C@@H]1CN([C@@H](C)CO)C(=O)CCCn2cc(nn2)CO[C@H]1CN(C)S(=O)(=O)c1ccc(Cl)cc1	n	n	21!	n	n
CNc1cncc(-c2cccc(C(C)=O)c2)n1	n	n	31	n	n

Screens deposited in PubChem by Broad Institute.
